Converted amounts (≈) assume the structure as drawn. The source made the active and inactive calls. No cut-off for these calls is given here.
Tests used:
Cryptococcus neoformans [1] = assay: Antifungal activity against Cryptococcus neoformans var. grubii H99 after 48 hrs by serial dilution method; assay type: functional
Summary of the method: (§1)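 Broth serial dilution per NCCLS. Medium was RPMI 1640 buffered with 0.165M MOPS, NaHCO3 (0.2%) and NaOH (0.27%). Strains were pre-grown in YPD at 30 °C with shaking. Inoculum 10³ CFU/mL; compounds in DMSO. Plates incubated at 35 °C for 48 h. MIC80 is the concentration giving 80% inhibition.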

Candida albicans = assay: Antifungal activity against Candida albicans SC5314 after 48 hrs by serial dilution method; assay type: functional; conditions: SC5314, 48 h; summary of the method: as §1
Cryptococcus neoformans [2] = assay: Antifungal activity against Cryptococcus neoformans var. grubii ATCC 34877 after 48 hrs by serial dilution method; assay type: functional; conditions: var. grubii ATCC 34877, 48 h; summary of the method: as §1
Cryptococcus neoformans [3] = assay: Antibiofilm activity against Cryptococcus neoformans var. grubii H99 at 0.062 to 8 ug/mL after 24 hrs by XTT analysis; assay type: functional, organism-based
Summary of the method: (§2)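 H99 cells at 1.0×10^6 CFU/mL in RPMI 1640 left to adhere 90 min at 37 °C. Non-adherent cells were removed and the wells washed three times with PBS. Fresh RPMI with drug (0.062-8 µg/mL) or drug-free control was added, then 24 h more at 37 °C. Formation rate by XTT reduction. Means ± SD of three independent experiments; ANOVA and t-test.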

Cryptococcus gattii = assay: Antifungal activity against Cryptococcus gattii ATCC 14116 after 48 hrs by serial dilution method; conditions: ATCC 14116, 48 h
Cryptococcus neoformans [4] = assay: Antibiofilm activity against Cryptococcus neoformans var. grubii H99 at 0.062 ug/mL after 24 hrs by XTT analysis relative to control; assay type: functional; summary of the method: as §2
Cryptococcus neoformans [5] = assay: Inhibition of melanin production in Cryptococcus neoformans var. grubii H99 at 16 ug/mL; assay type: functional, organism-based
Summary of the method: (§3)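 PBS-washed exponential H99 cells at 1×10^6 cells/mL in RPMI 1640 with drug. Drops placed on L-DOPA (melanin) or urea (urease) medium and incubated at 37 °C. Read-out: black versus white colonies for melanin, red medium for urease.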

Cryptococcus neoformans [6] = assay: Inhibition of urease production in Cryptococcus neoformans var. grubii H99 at 64 ug/mL; assay type: functional, organism-based; summary of the method: as §3
Cryptococcus neoformans [7] = assay: Fungistatic activity against Cryptococcus neoformans var. grubii H99 at 0.25 ug/mL up to 48 hrs by time-growth curve assay; assay type: functional, organism-based
Cryptococcus neoformans [8] = assay: Fungistatic activity against Cryptococcus neoformans var. grubii H99 up to 48 hrs by time-growth curve assay; assay type: functional, organism-based
Summary of the method: (§4)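 Exponential H99 cells at 2×10^6 cells/mL in 5 mL RPMI 1640 with drug (0.062-1 µg/mL) or DMSO control. Shaken at 200 rpm, 30 °C. Cells counted at 0, 3, 6, 9, 12, 24 and 48 h. Three independent experiments.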

Cryptococcus neoformans [9] = assay: Fungicidal activity against Cryptococcus neoformans var. grubii H99 at 2 ug/mL after 48 hrs by time-kill assay; assay type: functional, organism-based
Summary of the method: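 Time-kill: PBS-washed exponential H99 cells at 2×10^6 cells/mL in 5 mL RPMI 1640 with drug, shaken (200 rpm) at 30 °C. Samples taken at 0, 6, 12, 24 and 48 h, diluted and plated on SDA. CFU counted after 48 h at 30 °C.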

Cryptococcus neoformans [10] = assay: Induction of apoptosis in Cryptococcus neoformans var. grubii H99 assessed as early apoptotic cells at 0.5 ug/mL after 24 hrs by annexin V-FITC/propidium iodide staining-based flow cytometric analysis (reference value: 1.05%); assay type: functional
Cryptococcus neoformans [11] = assay: Induction of apoptosis in Cryptococcus neoformans var. grubii H99 assessed as late apoptotic cells at 0.5 ug/mL after 24 hrs by annexin V-FITC/propidium iodide staining-based flow cytometric analysis (reference value: 0.15%); assay type: functional
Cryptococcus neoformans [12] = assay: Induction of apoptosis in Cryptococcus neoformans var. grubii H99 assessed as necrotic cells at 0.5 ug/mL after 24 hrs by annexin V-FITC/propidium iodide staining-based flow cytometric analysis (reference value: 0.19%); assay type: functional
Cryptococcus neoformans [13] = assay: Induction of apoptosis in Cryptococcus neoformans var. grubii H99 assessed as early apoptotic cells at 1 ug/mL after 24 hrs by annexin V-FITC/propidium iodide staining-based flow cytometric analysis (reference value: 1.05%); assay type: functional
Cryptococcus neoformans [14] = assay: Induction of apoptosis in Cryptococcus neoformans var. grubii H99 assessed as late apoptotic cells at 1 ug/mL after 24 hrs by annexin V-FITC/propidium iodide staining-based flow cytometric analysis (reference value: 0.15%); assay type: functional
Cryptococcus neoformans [15] = assay: Induction of apoptosis in Cryptococcus neoformans var. grubii H99 assessed as necrotic cells at 1 ug/mL after 24 hrs by annexin V-FITC/propidium iodide staining-based flow cytometric analysis (reference value: 0.19%); assay type: functional
Cryptococcus neoformans [16] = assay: Induction of apoptosis in Cryptococcus neoformans var. grubii H99 assessed as early apoptotic cells at 2 ug/mL after 24 hrs by annexin V-FITC/propidium iodide staining-based flow cytometric analysis (reference value: 1.05%); assay type: functional
Cryptococcus neoformans [17] = assay: Induction of apoptosis in Cryptococcus neoformans var. grubii H99 assessed as late apoptotic cells at 2 ug/mL after 24 hrs by annexin V-FITC/propidium iodide staining-based flow cytometric analysis (reference value: 0.15%); assay type: functional
Cryptococcus neoformans [18] = assay: Induction of apoptosis in Cryptococcus neoformans var. grubii H99 assessed as necrotic cells at 2 ug/mL after 24 hrs by annexin V-FITC/propidium iodide staining-based flow cytometric analysis (reference value: 0.19%); assay type: functional
Cryptococcus neoformans [19] = assay: Cell cycle arrest in Cryptococcus neoformans var. grubii H99 assessed as accumulation of cells at G1 phase at 0.5 ug/mL after 24 hrs by propidium iodide staining-based flow cytometric analysis (reference value: 12.24%); assay type: functional
Summary of the method: (§5)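 Exponential H99 cells washed three times with PBS and set at 5×10^5 cells/mL in RPMI 1640. Dosed 0.5, 1 or 2 µg/mL and shaken (200 rpm) at 30 °C for 24 h. Walls digested 1 h at 30 °C in PBS with 0.24% snailase, then fixed overnight in 70% ethanol. Stained with 50 µg/mL PI, 4 °C, 30 min; ~1×10^6 cells read by flow cytometry.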

Cryptococcus neoformans [20] = assay: Cell cycle arrest in Cryptococcus neoformans var. grubii H99 assessed as accumulation of cells at G1 phase at 1 ug/mL after 24 hrs by propidium iodide staining-based flow cytometric analysis (reference value: 12.24%); assay type: functional; summary of the method: as §5
Cryptococcus neoformans [21] = assay: Cell cycle arrest in Cryptococcus neoformans var. grubii H99 assessed as accumulation of cells at G1 phase at 2 ug/mL after 24 hrs by propidium iodide staining-based flow cytometric analysis (reference value: 12.24%); assay type: functional; summary of the method: as §5
Cryptococcus neoformans [22] = assay: Cell cycle arrest in Cryptococcus neoformans var. grubii H99 assessed as decrease in cells at S phase at 0.5 to 2 ug/mL after 24 hrs by propidium iodide staining-based flow cytometric analysis; assay type: functional, organism-based; summary of the method: as §5
Cryptococcus neoformans [23] = assay: Fungistatic activity against Cryptococcus neoformans var. grubii H99 assessed as inhibition of cell growth at 1 ug/mL up to 48 hrs by time-growth curve assay; assay type: functional; conditions: read-out: GI; summary of the method: as §4
Cryptococcus neoformans [24] = assay: Fungistatic activity against Cryptococcus neoformans var. grubii H99 at 16 ug/mL up to 48 hrs by time-growth curve assay; assay type: functional, organism-based
Summary of the method: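 Exponential-phase H99 cells were resuspended in fresh RPMI 1640 at 2×10^6 cells/mL, drug was added, and cultures were shaken at 200 rpm and 30 °C. Aliquots were removed and counted at 0, 3, 6, 9, 12, 24 and 48 h. The control received DMSO. Three independent experiments were run.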

Cryptococcus neoformans [25] = assay: Fungicidal activity against Cryptococcus neoformans var. grubii H99 at 16 ug/mL after 48 hrs by time-kill assay; assay type: functional, organism-based
Summary of the method: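 Exponential-phase H99 cells were washed three times in PBS and resuspended in RPMI 1640 at 2×10^6 cells/mL. After drug was added, cultures were shaken at 200 rpm and 30 °C. Samples were taken at 0, 6, 12, 24 and 48 h, diluted, and plated on SDA agar. Viable counts were read after 48 h at 30 °C.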

Question: What does the source list for `COc1ccc(-c2noc3c2C(=O)c2sccc2C3=O)cc1`?
Answer: MIC80 (Cryptococcus neoformans [1]): 1 µg/mL (≈ 3.21 µM); MIC80 (Candida albicans): > 64 µg/mL

Question: For `O=C1c2ccsc2C(=O)c2c(-c3cccc(Cl)c3)noc21`, which MIC80 (Cryptococcus neoformans [1]) is on record?
Answer: > 64 µg/mL

Question: What about the MIC80 (Candida albicans) of the same molecule?
Answer: > 64 µg/mL

Question: Which results are given for `CCCc1noc2c1C(=O)c1sccc1C2=O`?
Answer: MIC80 (Cryptococcus neoformans [1]): 0.12 µg/mL (≈ 0.485 µM); MIC80 (Candida albicans): 4 µg/mL (≈ 16.2 µM); MIC80 (Cryptococcus neoformans [2]): 0.12 µg/mL (≈ 0.485 µM); Activity (Cryptococcus neoformans [3]): Active; MIC80 (Cryptococcus gattii): 0.25 µg/mL (≈ 1.01 µM)

Question: Which MIC80 (Cryptococcus neoformans [1]) does the source give for `COc1ccccc1-c1noc2c1C(=O)c1sccc1C2=O` here?
Answer: 0.5 µg/mL (≈ 1.61 µM)

Question: And the MIC80 (Candida albicans)?
Answer: > 64 µg/mL

Question: What does the source list for `O=C1c2ccsc2C(=O)c2c(-c3ccccc3Cl)noc21`?
Answer: MIC80 (Cryptococcus neoformans [1]): 0.25 µg/mL (≈ 0.792 µM); MIC80 (Candida albicans): > 64 µg/mL

Question: Which results are given for `CCc1noc2c1C(=O)c1sccc1C2=O`?
Answer: MIC80 (Cryptococcus neoformans [1]): 0.031 µg/mL (≈ 0.133 µM); MIC80 (Candida albicans): 2 µg/mL (≈ 8.57 µM); MIC80 (Cryptococcus neoformans [2]): 0.12 µg/mL (≈ 0.514 µM); Activity (Cryptococcus neoformans [4]): >80%; Activity (Cryptococcus neoformans [3]): Active; inhibition (Cryptococcus neoformans [5]): Active; inhibition (Cryptococcus neoformans [6]): Active; Activity (Cryptococcus neoformans [7]): Active; Activity (Cryptococcus neoformans [8]): Dose-dependent effect; Activity (Cryptococcus neoformans [9]): Active; Activity (Cryptococcus neoformans [10]): 20.49%; Activity (Cryptococcus neoformans [11]): 3.33%; Activity (Cryptococcus neoformans [12]): 1.35%; Activity (Cryptococcus neoformans [13]): 39.23%; Activity (Cryptococcus neoformans [14]): 5.39%; Activity (Cryptococcus neoformans [15]): 0.51%; Activity (Cryptococcus neoformans [16]): 50.7%; Activity (Cryptococcus neoformans [17]): 6.78%; Activity (Cryptococcus neoformans [18]): 0.32%; Activity (Cryptococcus neoformans [19]): 50.21%; Activity (Cryptococcus neoformans [20]): 49.14%; Activity (Cryptococcus neoformans [21]): 48.61%; Activity (Cryptococcus neoformans [22]): Active; inhibition of growth at 1 µg/mL (Cryptococcus neoformans [23]): 100%; MIC80 (Cryptococcus gattii): 0.25 µg/mL (≈ 1.07 µM)

Question: How did the MIC80 (Cryptococcus neoformans [1]) turn out when `Cc1cccc(-c2noc3c2C(=O)c2sccc2C3=O)c1` was run?
Answer: 1 µg/mL (≈ 3.39 µM)

Question: What about the MIC80 (Candida albicans) of the same molecule?
Answer: > 64 µg/mL

Question: For `OC(Cn1cncn1)(Cn1cncn1)c1ccc(F)cc1F` [FLUCONAZOLE], which MIC80 (Cryptococcus neoformans [1]) is on record?
Answer: 2 µg/mL (≈ 6.53 µM)

Question: What about the MIC80 (Candida albicans) of the same molecule?
Answer: 0.25 µg/mL (≈ 0.816 µM)

Question: What about the MIC80 (Cryptococcus neoformans [2]) of the same molecule?
Answer: 8 µg/mL (≈ 26.1 µM)

Question: What about the Activity (Cryptococcus neoformans [24]) of the same molecule?
Answer: Active

Question: And the Activity (Cryptococcus neoformans [25])?
Answer: inactive

Question: What about the MIC80 (Cryptococcus gattii) of the same molecule?
Answer: 8 µg/mL (≈ 26.1 µM)

Question: `COCc1noc2c1C(=O)c1sccc1C2=O` was tested. Which MIC80 (Cryptococcus neoformans [1]) did it give?
Answer: 0.25 µg/mL (≈ 1 µM)

Question: And the MIC80 (Candida albicans)?
Answer: 8 µg/mL (≈ 32.1 µM)

Question: And the MIC80 (Cryptococcus neoformans [2])?
Answer: 0.25 µg/mL (≈ 1 µM)

Question: And the MIC80 (Cryptococcus gattii)?
Answer: 0.5 µg/mL (≈ 2.01 µM)

Question: With `Cc1ccccc1-c1noc2c1C(=O)c1sccc1C2=O` as the molecule, how does the MIC80 (Cryptococcus neoformans [1]) read?
Answer: 0.25 µg/mL (≈ 0.847 µM)

Question: What about the MIC80 (Candida albicans) of the same molecule?
Answer: > 64 µg/mL

Question: Which MIC80 (Cryptococcus neoformans [1]) does the source give for `Cn1cccc1-c1noc2c1C(=O)c1sccc1C2=O` here?
Answer: 4 µg/mL (≈ 14.1 µM)

Question: What about the MIC80 (Candida albicans) of the same molecule?
Answer: 16 µg/mL (≈ 56.3 µM)

Question: Which MIC80 (Cryptococcus neoformans [1]) does the source give for `O=C1c2ccsc2C(=O)c2c(-c3ccc(Br)cc3)noc21` here?
Answer: > 64 µg/mL

Question: What about the MIC80 (Candida albicans) of the same molecule?
Answer: > 64 µg/mL

Source: ChEMBL document CHEMBL4368921, “Discovery of novel simplified isoxazole derivatives of sampangine as potent anti-cryptococcal agents” (2019)
